Holding throughout (conditions): stereoisomer not certain
The target of assay [1] is T1, OR2A7 (Homo sapiens) (UniProt Q96R45).
T1 sequence (whole entry): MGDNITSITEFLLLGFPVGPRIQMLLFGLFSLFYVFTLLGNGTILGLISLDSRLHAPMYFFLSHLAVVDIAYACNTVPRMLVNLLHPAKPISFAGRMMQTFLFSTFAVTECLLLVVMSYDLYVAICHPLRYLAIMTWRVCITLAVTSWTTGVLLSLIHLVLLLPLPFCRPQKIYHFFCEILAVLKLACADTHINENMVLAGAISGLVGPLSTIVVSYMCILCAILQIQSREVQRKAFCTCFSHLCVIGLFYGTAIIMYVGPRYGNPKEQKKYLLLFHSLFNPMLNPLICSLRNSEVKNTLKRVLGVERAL
The procedure, abridged: (§1)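 Assay methods differ from source to source, frequently being transient luciferase assays in mammalian cell lines. For each receptor–molecule pair, the label responsive (active) applies when the original authors judged the measured signal statistically different from baseline, and non-responsive (inactive) applies otherwise.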

For assay [2], the target named is T2, OR2B3 (Homo sapiens) (UniProt O76000).
T2 sequence (whole entry): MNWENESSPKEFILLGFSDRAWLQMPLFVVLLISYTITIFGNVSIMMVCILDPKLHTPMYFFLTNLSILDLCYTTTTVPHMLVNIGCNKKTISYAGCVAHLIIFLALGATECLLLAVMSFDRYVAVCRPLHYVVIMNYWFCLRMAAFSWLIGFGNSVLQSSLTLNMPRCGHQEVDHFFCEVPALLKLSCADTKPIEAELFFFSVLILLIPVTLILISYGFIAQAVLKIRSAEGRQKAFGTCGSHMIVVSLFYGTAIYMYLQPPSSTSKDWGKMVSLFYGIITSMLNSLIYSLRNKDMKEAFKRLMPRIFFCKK
The essentials:
as §1

Assay [3] has as its system OR2A5 I126V A202S A255T. The essentials:
as §1

The subject of assay [4] is OR2A7. The procedure, abridged:
as §1

The target of assay [5] is OR2AE1 (Homo sapiens) (UniProt Q8NHA4). The essentials:
as §1

For assay [6], the target named is OR2AG1 (Homo sapiens) (UniProt Q9H205). The essentials: as §1
For assay [7], the target named is OR2AG2 (Homo sapiens) (UniProt A6NM03). The procedure, abridged:
as §1

Assay [8] concerns the target OR2AK2 (Homo sapiens) (UniProt Q8NG84). The procedure, abridged:
as §1

Assay [9] addresses OR2AP1 (Homo sapiens) (UniProt Q8NGE2). The procedure, abridged:
as §1

The target of assay [10] is OR2AT4 (Homo sapiens) (UniProt A6NND4). The essentials:
as §1

In assay [11] the target is T3, OR2B11 (Homo sapiens) (UniProt Q5JQS5).
T3 sequence (whole entry): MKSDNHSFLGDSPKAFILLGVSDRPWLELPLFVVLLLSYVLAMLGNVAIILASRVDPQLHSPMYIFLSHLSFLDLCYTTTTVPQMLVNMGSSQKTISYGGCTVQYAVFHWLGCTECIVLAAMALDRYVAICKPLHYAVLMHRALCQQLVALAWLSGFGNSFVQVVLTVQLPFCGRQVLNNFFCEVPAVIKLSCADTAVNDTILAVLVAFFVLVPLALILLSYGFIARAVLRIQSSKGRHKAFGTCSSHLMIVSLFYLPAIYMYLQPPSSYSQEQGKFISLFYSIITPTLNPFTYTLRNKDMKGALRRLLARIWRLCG
The essentials:
as §1

The target of assay [12] is OR2B2 (Homo sapiens) (UniProt Q9GZK3). The procedure, abridged:
as §1

In assay [13] the target is OR2B6 (Homo sapiens) (UniProt P58173). The procedure, abridged:
as §1

The test system of assay [14] is OR2BB. The procedure, abridged:
as §1
Target sequence in this assay (as listed by the source): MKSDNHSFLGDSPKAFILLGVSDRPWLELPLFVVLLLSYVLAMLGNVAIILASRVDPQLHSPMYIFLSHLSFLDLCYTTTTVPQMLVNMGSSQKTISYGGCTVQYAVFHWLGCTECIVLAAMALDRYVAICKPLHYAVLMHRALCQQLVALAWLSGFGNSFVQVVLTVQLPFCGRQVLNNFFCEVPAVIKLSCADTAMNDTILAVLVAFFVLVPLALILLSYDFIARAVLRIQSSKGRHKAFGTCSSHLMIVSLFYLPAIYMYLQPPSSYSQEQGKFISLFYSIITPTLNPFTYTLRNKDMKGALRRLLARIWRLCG

For assay [15], the system named is OR2BB. The procedure, abridged:
as §1
The source holds these as a separate data set.
Target sequence in this assay (as listed by the source): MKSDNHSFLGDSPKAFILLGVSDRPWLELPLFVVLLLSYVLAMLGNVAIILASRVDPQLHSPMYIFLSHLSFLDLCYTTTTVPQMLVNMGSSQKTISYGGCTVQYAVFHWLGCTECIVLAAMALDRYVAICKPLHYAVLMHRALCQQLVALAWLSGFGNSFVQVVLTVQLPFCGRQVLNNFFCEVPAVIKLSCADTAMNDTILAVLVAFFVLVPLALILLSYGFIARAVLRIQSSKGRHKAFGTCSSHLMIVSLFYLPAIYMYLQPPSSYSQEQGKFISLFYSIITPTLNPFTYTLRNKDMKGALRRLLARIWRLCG

In assay [16] the target is T4, OR2C1 (Homo sapiens) (UniProt O95371).
T4 sequence (whole entry): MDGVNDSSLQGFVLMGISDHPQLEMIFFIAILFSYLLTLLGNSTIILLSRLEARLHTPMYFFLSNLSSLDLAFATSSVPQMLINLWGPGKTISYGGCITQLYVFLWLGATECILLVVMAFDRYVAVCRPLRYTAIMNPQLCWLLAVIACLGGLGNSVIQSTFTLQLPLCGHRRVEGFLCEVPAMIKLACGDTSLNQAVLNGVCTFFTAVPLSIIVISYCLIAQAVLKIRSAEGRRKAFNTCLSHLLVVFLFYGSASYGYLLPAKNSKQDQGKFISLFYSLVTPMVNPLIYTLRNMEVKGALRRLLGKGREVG
The procedure, abridged: as §1

In assay [17] the test system is OR2BB. The essentials: as §1
The source holds these as a separate data set.
Target sequence in this assay (as listed by the source): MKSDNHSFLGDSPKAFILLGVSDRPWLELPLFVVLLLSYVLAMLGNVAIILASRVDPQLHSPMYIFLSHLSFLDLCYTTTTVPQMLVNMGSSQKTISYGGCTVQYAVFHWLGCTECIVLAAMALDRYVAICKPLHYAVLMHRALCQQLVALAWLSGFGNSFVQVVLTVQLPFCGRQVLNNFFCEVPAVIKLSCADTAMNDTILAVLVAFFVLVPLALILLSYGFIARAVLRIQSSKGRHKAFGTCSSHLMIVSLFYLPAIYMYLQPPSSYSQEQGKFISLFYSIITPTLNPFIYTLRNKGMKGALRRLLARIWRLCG

In assay [18] the test system is OR2BB. The essentials: as §1
This is another data set of the same source.
Target sequence in this assay (as listed by the source): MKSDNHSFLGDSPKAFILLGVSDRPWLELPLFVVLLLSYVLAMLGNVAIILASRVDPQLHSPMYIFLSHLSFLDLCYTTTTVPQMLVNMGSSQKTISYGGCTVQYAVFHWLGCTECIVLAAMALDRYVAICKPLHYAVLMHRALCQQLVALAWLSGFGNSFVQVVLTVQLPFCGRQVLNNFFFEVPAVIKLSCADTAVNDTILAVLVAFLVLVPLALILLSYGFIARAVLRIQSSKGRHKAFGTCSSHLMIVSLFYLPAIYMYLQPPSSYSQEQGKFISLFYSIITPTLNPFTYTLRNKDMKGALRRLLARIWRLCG

Assay [19] concerns OR2BB. The essentials: as §1
This is another data set of the same source.
Target sequence in this assay (as listed by the source): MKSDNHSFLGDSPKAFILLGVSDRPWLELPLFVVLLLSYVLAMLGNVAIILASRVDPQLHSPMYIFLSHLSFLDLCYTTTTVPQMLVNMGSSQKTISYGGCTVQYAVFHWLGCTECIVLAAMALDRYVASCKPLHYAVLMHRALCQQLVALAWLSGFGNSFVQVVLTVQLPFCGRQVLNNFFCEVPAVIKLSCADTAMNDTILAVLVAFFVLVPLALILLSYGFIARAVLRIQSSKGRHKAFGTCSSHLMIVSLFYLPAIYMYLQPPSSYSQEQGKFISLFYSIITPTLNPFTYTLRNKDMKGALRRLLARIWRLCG

In assay [20] the target is OR2AJ1 (Homo sapiens) (UniProt Q8NGZ0). The essentials: as §1
OR2AJ1 (Homo sapiens), sequence (Q8NGZ0 whole entry): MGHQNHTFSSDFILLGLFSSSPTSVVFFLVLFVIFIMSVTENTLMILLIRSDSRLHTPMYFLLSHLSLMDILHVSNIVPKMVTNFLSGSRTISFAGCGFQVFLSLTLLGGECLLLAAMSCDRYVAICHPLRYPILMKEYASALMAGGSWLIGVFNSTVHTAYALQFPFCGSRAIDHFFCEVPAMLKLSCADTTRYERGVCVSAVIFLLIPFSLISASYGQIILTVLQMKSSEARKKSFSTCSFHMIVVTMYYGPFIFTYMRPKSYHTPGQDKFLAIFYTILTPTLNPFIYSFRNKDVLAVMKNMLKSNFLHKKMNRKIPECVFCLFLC

OR2AP1 (Homo sapiens), sequence (Q8NGE2 whole entry): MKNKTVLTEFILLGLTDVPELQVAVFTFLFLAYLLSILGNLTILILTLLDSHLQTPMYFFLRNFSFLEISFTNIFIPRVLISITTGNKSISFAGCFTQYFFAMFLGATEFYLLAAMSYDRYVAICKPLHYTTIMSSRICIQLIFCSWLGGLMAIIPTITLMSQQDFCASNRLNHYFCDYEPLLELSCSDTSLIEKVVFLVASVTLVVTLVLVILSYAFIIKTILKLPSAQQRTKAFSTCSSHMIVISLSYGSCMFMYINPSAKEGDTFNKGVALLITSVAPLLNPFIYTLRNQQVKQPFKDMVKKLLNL
OR2AE1 (Homo sapiens), sequence (Q8NHA4 whole entry): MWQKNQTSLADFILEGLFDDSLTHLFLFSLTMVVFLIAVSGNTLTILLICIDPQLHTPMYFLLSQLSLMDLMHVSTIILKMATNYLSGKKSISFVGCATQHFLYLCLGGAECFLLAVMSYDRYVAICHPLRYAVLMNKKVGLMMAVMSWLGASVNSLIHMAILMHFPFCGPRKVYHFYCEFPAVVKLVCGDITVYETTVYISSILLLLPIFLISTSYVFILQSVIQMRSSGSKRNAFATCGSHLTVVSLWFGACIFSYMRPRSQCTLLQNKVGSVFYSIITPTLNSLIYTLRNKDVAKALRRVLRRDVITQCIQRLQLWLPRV
OR2B6 (Homo sapiens), sequence (P58173 whole entry): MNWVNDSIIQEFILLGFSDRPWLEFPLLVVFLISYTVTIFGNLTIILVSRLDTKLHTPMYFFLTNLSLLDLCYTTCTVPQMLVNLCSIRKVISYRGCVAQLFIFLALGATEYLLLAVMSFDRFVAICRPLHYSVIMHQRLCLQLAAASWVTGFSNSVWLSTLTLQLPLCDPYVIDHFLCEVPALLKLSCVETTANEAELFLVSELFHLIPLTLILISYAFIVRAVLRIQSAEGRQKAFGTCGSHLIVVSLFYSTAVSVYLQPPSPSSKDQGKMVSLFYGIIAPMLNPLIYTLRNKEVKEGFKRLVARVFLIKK
OR2AG2 (Homo sapiens), sequence (A6NM03 whole entry): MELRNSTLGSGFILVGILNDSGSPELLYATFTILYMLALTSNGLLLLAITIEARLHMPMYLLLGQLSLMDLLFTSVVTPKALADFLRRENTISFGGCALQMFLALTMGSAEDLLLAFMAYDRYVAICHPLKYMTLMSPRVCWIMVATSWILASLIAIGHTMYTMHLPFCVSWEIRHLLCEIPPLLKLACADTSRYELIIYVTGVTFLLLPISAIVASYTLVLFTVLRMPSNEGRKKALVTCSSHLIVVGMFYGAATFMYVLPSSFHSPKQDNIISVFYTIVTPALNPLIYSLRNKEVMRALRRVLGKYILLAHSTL
OR2AG1 (Homo sapiens), sequence (Q9H205 whole entry): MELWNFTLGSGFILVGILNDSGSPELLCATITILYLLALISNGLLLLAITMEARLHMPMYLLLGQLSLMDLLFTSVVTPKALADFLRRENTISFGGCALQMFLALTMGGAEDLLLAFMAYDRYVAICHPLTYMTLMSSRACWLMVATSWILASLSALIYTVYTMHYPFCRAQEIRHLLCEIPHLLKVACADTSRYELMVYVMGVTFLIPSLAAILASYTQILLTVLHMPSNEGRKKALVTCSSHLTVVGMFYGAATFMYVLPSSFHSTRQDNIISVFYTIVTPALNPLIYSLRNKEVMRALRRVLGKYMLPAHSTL
OR2AT4 (Homo sapiens), sequence (A6NND4 whole entry): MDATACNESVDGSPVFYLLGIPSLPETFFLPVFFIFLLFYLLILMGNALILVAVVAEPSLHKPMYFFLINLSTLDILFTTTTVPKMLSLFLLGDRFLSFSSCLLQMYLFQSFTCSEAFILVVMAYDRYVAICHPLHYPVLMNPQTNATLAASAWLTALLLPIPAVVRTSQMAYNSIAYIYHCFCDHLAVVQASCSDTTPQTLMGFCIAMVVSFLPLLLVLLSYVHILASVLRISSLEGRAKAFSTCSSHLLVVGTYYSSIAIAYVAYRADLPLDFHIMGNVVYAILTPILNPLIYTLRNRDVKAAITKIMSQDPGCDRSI
OR2B2 (Homo sapiens), sequence (Q9GZK3 whole entry): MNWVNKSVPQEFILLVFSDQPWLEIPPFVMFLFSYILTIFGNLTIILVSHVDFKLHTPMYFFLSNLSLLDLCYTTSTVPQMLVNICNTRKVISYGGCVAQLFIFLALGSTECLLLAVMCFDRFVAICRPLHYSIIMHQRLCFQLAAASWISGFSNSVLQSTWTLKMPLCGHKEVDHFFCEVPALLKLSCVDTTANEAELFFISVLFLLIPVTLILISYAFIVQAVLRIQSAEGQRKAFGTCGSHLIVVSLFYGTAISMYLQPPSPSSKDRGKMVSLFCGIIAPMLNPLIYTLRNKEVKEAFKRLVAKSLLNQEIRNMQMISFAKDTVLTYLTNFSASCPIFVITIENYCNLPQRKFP
OR2AK2 (Homo sapiens), sequence (Q8NG84 whole entry): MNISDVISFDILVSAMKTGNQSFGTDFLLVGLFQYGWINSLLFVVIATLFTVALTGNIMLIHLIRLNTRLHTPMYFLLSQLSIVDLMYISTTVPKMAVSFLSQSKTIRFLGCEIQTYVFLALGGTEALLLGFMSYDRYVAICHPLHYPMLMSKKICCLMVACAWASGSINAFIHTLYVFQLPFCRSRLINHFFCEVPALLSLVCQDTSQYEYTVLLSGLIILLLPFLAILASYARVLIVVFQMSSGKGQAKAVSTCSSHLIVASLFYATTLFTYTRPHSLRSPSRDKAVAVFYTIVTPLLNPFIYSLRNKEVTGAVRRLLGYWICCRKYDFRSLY
OR2A7, sequence (as listed by the source): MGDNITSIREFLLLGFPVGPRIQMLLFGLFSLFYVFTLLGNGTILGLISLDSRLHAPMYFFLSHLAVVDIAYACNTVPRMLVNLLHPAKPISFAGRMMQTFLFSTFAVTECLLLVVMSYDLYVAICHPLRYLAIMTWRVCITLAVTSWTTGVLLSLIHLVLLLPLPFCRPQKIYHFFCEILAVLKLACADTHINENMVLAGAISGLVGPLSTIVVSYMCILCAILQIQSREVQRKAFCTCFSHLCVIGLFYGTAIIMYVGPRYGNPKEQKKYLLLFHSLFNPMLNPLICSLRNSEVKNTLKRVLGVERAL

`COc1ccc(C=O)cc1`: the “odorant receptor agonist call” value in assay [1] was “inactive”.

For the molecule `O=Cc1ccccc1`, the “odorant receptor agonist call” value in assay [2] was “inactive”.

`C=CCOC(=O)Cc1ccccc1`: the “odorant receptor agonist call” value in assay [3], in [1], in [4], in assay [5], in assay [6] and in assay [7] was “inactive” in each case. The “odorant receptor agonist call” value in [8], in [9], in assay [10], in assay [11], in [12] and in [2] was “inactive” each time. The “odorant receptor agonist call” value in [13], in [14], in assay [15] and in assay [16] was “inactive” each time.

For the molecule `O=CC=Cc1ccccc1`, the “odorant receptor agonist call” value in [11] and in [19] was “active” in each case. In addition, the “odorant receptor agonist call” value in assay [2], in assay [14], in assay [17], in assay [15] and in [18] was “inactive” throughout.

Regarding `Cc1cccc(C)c1`, in assay [1], the “odorant receptor agonist call” value is “inactive”.

With `CCC1CCC(=O)O1` (configuration not stated), the “odorant receptor agonist call” value in assay [16] is “inactive”.

Take `Cc1c([N+](=O)[O-])c(C)c([N+](=O)[O-])c(C(C)(C)C)c1[N+](=O)[O-]`: the “odorant receptor agonist call” value in assay [1], in assay [5], in assay [6], in assay [7], in assay [20] and in assay [8] was “inactive” in each case. For the same molecule, the “odorant receptor agonist call” value in assay [9], in assay [10], in assay [11], in [12], in assay [13] and in assay [16] was “inactive” throughout.

In the case of `O=c1cc(O)c2ccccc2o1`, the “odorant receptor agonist call” value in assay [16] is “inactive”.

Consider `C=CCc1ccccc1`, for which the “odorant receptor agonist call” value in assay [16] is “inactive”.

With `C=CCc1ccc(OC)cc1`, the “odorant receptor agonist call” value in assay [2] was “inactive”.

Values taken from the M2OR odorant receptor database.
